Measurements taken from ChEMBL document CHEMBL1121883, “1-(Naphthylalkyl)-1H-imidazole derivatives, a new class of anticonvulsant agents” (J Med Chem, 1981).
Values joined by “and” are separate entries in the source; they are usually repeats but may differ in a detail not shown here. Equal entries are not always repeated.

How the values were obtained:
[1] = system: Mus musculus; test: Compound was evaluated for anticonvulsant activity by maximal electroshock assay(MES) in mice after po administration; 16-32; format: functional
In short: (§1)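 Male Hilltop ICR-derived mice (19-30 g), groups of 8-10, given compound or aqueous vehicle orally. The transcorneal 60-Hz shock (50 mA, 0.2 s) followed a 30 min pretreatment and a wire-hang neurological check (10 s). ED50 and 95% confidence limits were obtained from quantal data by the Litchfield-Wilcoxon method.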

[2] = system: Mus musculus; test: Dose of compound causing a neurological deficit in 50% of mice after ip administration; 13-115; format: functional
In short: (§2)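 Traction test in male Hilltop ICR-derived mice (19-30 g, groups of 8-10) just before electroshock, 15 min after ip or 30 min after oral dosing. Mice placed on a 16-gauge, 65-cm copper wire 40 cm above the table; deficit scored as failure to stay on for 10 s. ND50 with 95% limits by Litchfield-Wilcoxon.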

[3] = system: Mus musculus; test: Dose causing a neurological deficit in 50% of mice following p.o. administration.; format: functional; in short: as §2
[4] = system: Rattus norvegicus; test: Compound was evaluated for anticonvulsant activity by maximal electroshock assay(MES) in rat after ip administration; 5.3-12; format: functional
In short: (§3)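 Male Simonsen Sprague-Dawley-derived rats, 80-110 g, groups of 8-10, dosed with compound or aqueous vehicle; pretreatment 15 min after ip or 30 min after oral dosing. Transcorneal electroshock, 150 mA, 60 Hz, 0.2 s, given after the wire test. ED50 with 95% confidence limits from quantal data by Litchfield-Wilcoxon.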

[5] = system: Rattus norvegicus; test: Compound was evaluated for anticonvulsant activity by maximal electroshock assay(MES) in rat after po administration; 11-42; format: functional; in short: as §3
[6] = system: Rattus norvegicus; test: Dose of compound causing a neurological deficit in 50% of rat after ip administration; 26-92; format: functional
In short: (§4)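 Rats (Simonsen Sprague-Dawley-derived, 80-110 g, groups of 8-10) placed on a suspended 16-gauge, 65-cm copper wire just before electroshock. Deficit scored as inability to remain for 8 s. Pretreatment was 15 min ip or 30 min oral. Quantal data analysed by Litchfield-Wilcoxon to give ND50 with 95% limits.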

[7] = system: Rattus norvegicus; test: Dose of compound causing a neurological deficit in 50% of rat after po administration.; format: functional; in short: as §4
[8] = system: Mus musculus; test: Protective index defined as ND50 (p.o.) divided by MES ED50(op); format: functional
In short: (§5)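 Ratio of ND50 from the wire traction test to MES ED50, both measured by the same route (ip or oral) in the same animals. Quantal dose-response data for each were evaluated by Litchfield-Wilcoxon.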

[9] = system: Mus musculus; test: Compound was evaluated for anticonvulsant activity by maximal electroshock assay(MES) in mice after po administration; 68-149; format: functional; in short: as §1
[10] = system: Mus musculus; test: Anticonvulsant activity in mouse maximal electroshock assay following i.p. administration.; format: functional; conditions: ip
In short: (§6)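 Male Hilltop ICR-derived mice (19-30 g), groups of 8-10, dosed ip with compound or aqueous vehicle. After 15 min pretreatment, a transcorneal 60-Hz, 50 mA shock was given for 0.2 s. Just before the shock, each mouse was tested on a horizontal wire (10 s). Quantal data were analysed by Litchfield-Wilcoxon to give ED50 with 95% confidence limits.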

[11] = system: Mus musculus; test: Dose of compound causing a neurological deficit in 50% of mice after ip administration; format: functional; in short: as §2
[12] = system: Mus musculus; test: Protective index is defined as ND50 (i.p.) divided by MES ED50(i.p.); format: functional; in short: as §5
[13] = system: Mus musculus; test: Compound was evaluated for anticonvulsant activity by maximal electroshock assay(MES) in mice after po administration; 33-62; format: functional; in short: as §1
[14] = system: Mus musculus; test: Dose of compound causing a neurological deficit in 50% of mice after ip administration; 32-89; format: functional; in short: as §2
[15] = Lethal dose was measured in mice after ip administration.; format: toxicity, organism-based; conditions: mouse, in vivo
In short: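 Male Simonsen ICR-derived mice (16-24 g), groups of three, given compound ip in increasing doses within a behavioral screen. Deaths counted on day 5, and LD50 estimated from 5-day survival. Quantal data analysed by the Litchfield-Wilcoxon method.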

[16] = system: Mus musculus; test: Compound was evaluated for anticonvulsant activity by maximal electroshock assay(MES) in mice after ip administration; 23-38; format: functional; in short: as §6
[17] = system: Mus musculus; test: Dose of compound causing a neurological deficit in 50% of mice after ip administration; 70-93; format: functional; in short: as §2
[18] = system: Mus musculus; test: Compound was evaluated for anticonvulsant activity by maximal electroshock assay(MES) in mice after po administration; 41-77; format: functional; in short: as §1
[19] = system: Mus musculus; test: Dose of compound causing a neurological deficit in 50% of mice after ip administration; 16-49; format: functional; in short: as §2
[20] = system: Mus musculus; test: Compound was evaluated for anticonvulsant activity by maximal electroshock assay(MES) in mice after ip administration; 37-68; format: functional; in short: as §6
[21] = system: Mus musculus; test: Dose causing a neurological deficit in 50% of mice after ip administration.; format: functional; in short: as §2
[22] = system: Mus musculus; test: Compound was evaluated for anticonvulsant activity by maximal electroshock assay(MES) in mice after ip administration; 9-26; format: functional; in short: as §6
[23] = system: Mus musculus; test: Dose of compound causing a neurological deficit in 50% of mice after ip administration; 17-61; format: functional; in short: as §2
[24] = system: Mus musculus; test: Compound was evaluated for anticonvulsant activity by maximal electroshock assay(MES) in mice after ip administration; 8-13; format: functional; in short: as §6
[25] = system: Mus musculus; test: Dose of compound causing a neurological deficit in 50% of mice after ip administration; 16 to > 100; format: functional; in short: as §2
[26] = system: Mus musculus; test: Dose of compound causing a neurological deficit in 50% of mice after ip administration; 79-125; format: functional; in short: as §2
[27] = system: Rattus norvegicus; test: Compound was evaluated for anticonvulsant activity by maximal electroshock assay(MES) in rat after po administration; 34-83; format: functional; in short: as §3
[28] = system: Rattus norvegicus; test: Dose of compound causing a neurological deficit in 50% of rat after ip administration.; format: functional; in short: as §4
[29] = system: Mus musculus; test: Compound was evaluated for anticonvulsant activity by maximal electroshock assay(MES) in mice after ip administration; 14-23; format: functional; in short: as §6
[30] = system: Rattus norvegicus; test: Compound was evaluated for anticonvulsant activity by maximal electroshock assay(MES) in rat after ip administration; 8-23; format: functional; in short: as §3
[31] = system: Mus musculus; test: Compound was evaluated for anticonvulsant activity by maximal electroshock assay(MES) in mice after ip administration; 27-41; format: functional; in short: as §6
[32] = system: Mus musculus; test: Dose of compound causing a neurological deficit in 50% of mice after ip administration; 34-82; format: functional; in short: as §2
[33] = system: Mus musculus; test: Compound was evaluated for anticonvulsant activity by maximal electroshock assay(MES) in mice after ip administration; 14-24; format: functional; in short: as §6
[34] = system: Mus musculus; test: compound was evaluated for anticonvulsant activity by maximal electroshock assay(MES) in mice after po administration.; format: functional
In short: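 Male Hilltop ICR-derived mice, 19-30 g, groups of 8-10, dosed orally with compound or aqueous vehicle. Transcorneal electroshock (50 mA, 60 Hz, 0.2 s) delivered 30 min after dosing, immediately after a wire-hang neurological test. ED50 with 95% confidence limits estimated from quantal data by Litchfield-Wilcoxon.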

[35] = system: Rattus norvegicus; test: Compound was evaluated for anticonvulsant activity by maximal electroshock assay(MES) in rat after po administration.; format: functional; in short: as §3
[36] = system: Rattus norvegicus; test: Compound was evaluated for anticonvulsant activity by maximal electroshock assay(MES) in rat after ip administration.

For `Cl.c1ccc2c(C3(Cn4ccnc4)OCCO3)cccc2c1`, the ED50 [1] was 23 mg/kg, the ND50 [2] was 28 mg/kg and the ND50 [3] was over 100 mg/kg. For the same compound, the ED50 [4] was 7.8 mg/kg, the ED50 [5] was 22 mg/kg and the ND50 [6] was 44 mg/kg. The ND50 [7] was about 200 mg/kg and the PI [8] was >4.3 and ~9.
Compound `CCc1ccc2cc(C3(Cn4ccnc4)OCCO3)ccc2c1.Cl` has an ED50 [9] of 100 mg/kg, an ED50 [10] of 25 mg/kg and an ND50 [11] of over 100 mg/kg. For the same compound, the ND50 [3] was over 200 mg/kg, the PI [8] was over 2 and the PI [12] was over 4.
In the case of `CC1(C)COC(Cn2ccnc2)(c2ccc3ccccc3c2)OC1.Cl`, the ED50 [13] is reported as 47 mg/kg, the ND50 [14] is reported as 52 mg/kg and the ND50 [3] is reported as over 100 mg/kg. It also gave an LD50 [15] of over 100 mg/kg, a PI [8] of over 2.1 and a PI [12] of 2.
In the case of `CC(C)c1ccc(C(=O)Cn2ccnc2)c2ccccc12.Cl`, the ED50 [16] is reported as 28 mg/kg, the ND50 [17] is reported as 81 mg/kg and the PI [12] is reported as 2.9.
Work on `Cl.c1ccc2cc(C3(Cn4ccnc4)OCCCO3)ccc2c1` yielded an ED50 [18] of 57 mg/kg, an ND50 [19] of 30 mg/kg and an ND50 [3] of over 100 mg/kg. It also gave a PI [8] of over 1.7 and a PI [12] of 1.8.
With `Cl.O=C(Cn1ccnc1)c1ccc2cc(Cl)ccc2c1` the ED50 [20] was 51 mg/kg, the ND50 [21] was over 100 mg/kg and the PI [12] was over 2.
In the case of `O=S(=O)(O)O.c1ccc(OC(Cn2ccnc2)c2ccc3ccccc3c2)cc1` (stereo not given), the ED50 [22] is reported as 15 mg/kg, the ND50 [23] is reported as 32 mg/kg and the PI [12] is reported as 2.1.
Work on `COC(CCn1ccnc1)c1ccc2ccccc2c1.O=S(=O)(O)O` (stereo not given) yielded an ED50 [24] of 11 mg/kg, an ND50 [25] of over 39 mg/kg and a PI [12] of 3.5.
`Cl.O=C(OC(Cn1ccnc1)c1ccc2ccccc2c1)c1ccccc1` (stereo not given) showed an ND50 [26] of 99 mg/kg, an ED50 [27] of 53 mg/kg and an ND50 [28] of over 100 mg/kg. The ND50 [7] was over 100 mg/kg, the PI [12] was 5.2 and the ED50 [29] was 19 mg/kg. It also gave an ED50 [30] of 14 mg/kg.
With `c1ccc2cc(C3(CCn4ccnc4)OCCO3)ccc2c1` the ND50 [21] was over 100 mg/kg, the PI [12] was over 2.9 and the ED50 [31] was 35 mg/kg.
In the case of `COC(Cn1ccnc1)c1cccc2ccccc12` (stereo not given), the ND50 [32] is reported as 51 mg/kg, the ED50 [33] is reported as 19 mg/kg and the PI [12] is reported as 2.7.
Work on `O=C1NC(=O)C(c2ccccc2)(c2ccccc2)N1` [PHENYTOIN] yielded an ED50 [10] of 13 mg/kg, an ND50 [21] of over 300 mg/kg and an ND50 [3] of over 200 mg/kg. For the same compound, the LD50 [15] was over 300 mg/kg, the ED50 [34] was 22 mg/kg and the ED50 [35] was 85 mg/kg. It also gave an ND50 [28] of over 300 mg/kg, an ND50 [7] of over 300 mg/kg and a PI [12] of over 23.1. For the same compound, the ED50 [36] was 21 mg/kg.
